This is an account of results in ChEMBL document CHEMBL1125107, “Cephalosporin 3'-quinolone esters with a dual mode of action” (J Med Chem, 1990).

Molecules are shown by their SMILES. Values after ≈ are worked out from the molar mass of the structure shown. Some results are limits rather than exact numbers.

Data set [1] deals with Pseudomonas aeruginosa. Kind of data set: Evaluated for the minimum inhibitory concentration against Pseudomonas aeruginosa 18S/H ( Class Id beta-lactamase overproducer). It counts as functional. A digest of the protocol: (§1)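 MIC by serial 2-fold dilution in Mueller-Hinton broth; results given as minimum inhibitory concentrations (nmol/mL).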
The test system of data set [2] is Streptococcus pyogenes. Kind of data set: Evaluated for the in vivo activity in mice against streptococcus pyogenes 4. The class given is functional.
The nature of data set [3]: Evaluated for its stability in dog blood at 37 degrees Celsius as determined by HPLC analysis. It counts as ADME, organism-based, Canis lupus familiaris. An outline of the steps: (§2)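 Compound solutions incubated at 37 °C, sampled at intervals; remaining starting material quantified by HPLC on PRP-1 column, UV 286 nm, mobile phase 0.01 M tetradecyltrimethylammonium bromide in 60% 0.067 M pH 7.4 phosphate buffer/40% acetonitrile; half-life reported.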

The test system of data set [4] is Escherichia coli. In words: Evaluated for the in vivo activity in mice against Escherichia coli 257. It counts as functional.
Data set [5] concerns Staphylococcus aureus. In words: Minimum inhibitory concentration against Staphylococcus aureus 95 (Methicillin-resistant, high-level beta-lactamase producer). It counts as functional. A digest of the protocol:
(§3)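 Serial 2-fold broth dilution in Mueller-Hinton broth, run by standard methodology; read-out is the minimum inhibitory concentration (MIC).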

A short description of data set [6]: Evaluated for its stability in rat blood at 37 degrees Celsius as determined by HPLC analysis. The class given is ADME, organism-based. An outline of the steps:
as §2

Data set [7] relates to Micrococcus luteus. Kind of data set: Evaluated for in Vitro activity against Micrococcus luteus PCI. It counts as functional. The settings on record: read-out: MIC. A digest of the protocol: as §1
Data set [8] is described as follows: Evaluated for its stability in phosphate buffer, pH 7.4 at 37 degrees Celsius as determined by HPLC analysis. The class given is physicochemical. An outline of the steps: as §2
In data set [9] the test system is Proteus vulgaris. Kind of data set: Minimum inhibitory concentration against Proteus vulgaris 1028 BC (Class Ic beta-lactamase overproducer). The class given is functional. An outline of the steps: (§4)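 Broth MIC determination: serial 2-fold dilutions in Mueller-Hinton broth by standard methodology; the lowest concentration inhibiting growth is reported as the MIC, in nmol/mL.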

Data set [10] can be described thus: Evaluated for its stability in human serum at 37 degrees Celsius as determined by HPLC analysis. The class given is ADME, organism-based. An outline of the steps: as §2
In data set [11] the test system is Streptococcus pneumoniae. Kind of data set: Minimum inhibitory concentration against Streptococcus pneumoniae 6301. It counts as functional. An outline of the steps: as §4
The nature of data set [12]: Evaluated for its stability in monkey serum at 37 degrees Celsius as determined by HPLC analysis. The settings on record: simiiformes. The class given is ADME, cell-free. An outline of the steps:
as §2

Data set [13] concerns Escherichia coli. In words: Evaluated for the minimum inhibitory concentration against Escherichia coli UB 1005. It counts as functional. An outline of the steps:
as §1

Data set [14] is described as follows: Evaluated for its stability in rat serum at 37 degrees Celsius as determined by HPLC analysis. The class given is ADME, organism-based. An outline of the steps:
as §2

Data set [15] is described as follows: Evaluated for its stability in Mueller-Hinton broth at 37 degrees Celsius as determined by HPLC analysis. It counts as physicochemical. An outline of the steps: as §2
Data set [16] concerns Escherichia coli. In words: Evaluated for in Vitro activity against Escherichia coli DC-O. The class given is functional. The following applies: read-out: MIC. A digest of the protocol: as §1
Data set [17] can be described thus: Evaluated for its stability in dog serum at 37 degrees Celsius as determined by HPLC analysis. It counts as ADME, organism-based, Canis lupus familiaris. A digest of the protocol:
as §2

Data set [18] relates to Streptococcus pyogenes. In words: Minimum inhibitory concentration against Streptococcus pyogenes 4. It counts as functional. An outline of the steps: as §4
The nature of data set [19]: Evaluated for its stability in phosphate buffer, pH 6.5 at 37 degrees Celsius as determined by HPLC analysis. It counts as physicochemical. An outline of the steps:
as §2

Data set [20] deals with Streptococcus pneumoniae. In words: Evaluated for in Vitro activity against Streptococcus pneumoniae 6301. The class given is functional. The following applies: read-out: MIC. An outline of the steps:
as §1

Data set [21] deals with Pseudomonas aeruginosa. In words: Minimum inhibitory concentration against Pseudomonas aeruginosa ATCC 27853. It counts as functional. An outline of the steps:
as §4

In data set [22] the test system is Staphylococcus aureus. In words: Evaluated for the minimum inhibitory concentration against Staphylococcus aureus 95 (Methicillin-resistant, high-level beta-lactamase producer). It counts as functional. An outline of the steps:
as §3

Data set [23] has as its system Proteus vulgaris. Kind of data set: Evaluated for the minimum inhibitory concentration against Proteus vulgaris 1028 BC (Class Ic beta-lactamase overproducer. The class given is functional. An outline of the steps:
as §1

Data set [24] deals with Escherichia coli. Kind of data set: In vivo effective dose against mice infected with Escherichia coli 257. The class given is functional. An outline of the steps: (§5)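 Mouse protection test against systemic infection, run by literature procedures; the compound was given subcutaneously, and the effective dose (ED50, mg/kg) was determined.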
The test system of data set [25] is Staphylococcus aureus. In words: In vitro antibacterial activity was determined against Staphylococcus aureus ATCC 29213 (inducible, low level beta-lactamase producer). It counts as functional. A digest of the protocol: as §3
Data set [26] concerns Streptococcus pneumoniae. Kind of data set: (§6) In vitro antibacterial activity was determined against Streptococcus pneumoniae 6301. It counts as functional. An outline of the steps:
as §4

The next data set deals with Serratia marcescens. Kind of data set: In vitro antibacterial activity was determined against Serratia marcescens 1071. It counts as functional. An outline of the steps:
as §4

In data set [27] the test system is Pseudomonas aeruginosa. Kind of data set: In vitro antibacterial activity was determined against Pseudomonas aeruginosa ATCC 27853. It counts as functional. A digest of the protocol: as §4
Data set [28] relates to Micrococcus luteus. In words: In vitro antibacterial activity was determined against Micrococcus luteus PCI. It counts as functional. A digest of the protocol:
as §1

Another data set concerns Enterococcus faecalis. Kind of data set: In vitro antibacterial activity was determined against Enterococcus faecalis ATCC 29212. It counts as functional. An outline of the steps:
as §1

Data set [29] concerns Streptococcus pyogenes. In words: In vitro antibacterial activity was determined against Streptococcus pyogenes 4. The class given is functional. A digest of the protocol:
as §4

Data set [30] has as its system Staphylococcus aureus. Kind of data set: In vitro antibacterial activity was determined against Staphylococcus aureus 1059B ( inducible, high level beta-lactamase producer). The class given is functional. An outline of the steps:
as §4

Data set [31] has as its system Staphylococcus aureus. Kind of data set: In vitro antibacterial activity was determined against Staphylococcus aureus 95 (Methicillin-resistant, high-level beta-lactamase producer). It counts as functional. A digest of the protocol:
as §3

Data set [32] deals with Streptococcus pyogenes. In words: In vivo effective dose against mice infected with streptococcus pyogenes 4. The class given is functional. An outline of the steps: as §5
In data set [33] the test system is Escherichia coli. In words: In vitro antibacterial activity was determined against Escherichia coli DC-O. It counts as functional. A digest of the protocol:
as §1

In another data set the test system is Enterobacter cloacae. In words: In vitro antibacterial activity was determined against Enterobacter cloacae P99 (Class Ia beta-lactamase overproducer). It counts as functional. A digest of the protocol:
as §1

In the next data set the test system is Citrobacter freundii. Kind of data set: In vitro antibacterial activity was determined against Citrobacter freundii BS-16. The class given is functional. An outline of the steps:
as §1

Data set [34] deals with Proteus vulgaris. In words: In vitro antibacterial activity was determined against Proteus vulgaris 1028 BC (Class Ic beta-lactamase overproducer). It counts as functional. An outline of the steps: as §1
For data set [35], the system named is Pseudomonas aeruginosa. Kind of data set: In vitro antibacterial activity was determined against Pseudomonas aeruginosa 18S/H (Class Id beta-lactamase overproducer). The class given is functional. An outline of the steps: as §4
The test system of data set [36] is Streptococcus pneumoniae. The description is as §6. The class given is functional. An outline of the steps: as §4
This is another data set of the same source.

For data set [37], the system named is Escherichia coli. In words: In vitro antibacterial activity was determined against Escherichia coli TEM-1 (TEM-1 (class IIIa) beta-lactamase producer). The class given is functional. An outline of the steps:
as §1

The next data set deals with Proteus mirabilis. In words: In vitro antibacterial activity was determined against Proteus mirabilis 90. It counts as functional. A digest of the protocol:
as §1

For data set [38], the system named is Proteus vulgaris. In words: Evaluated for the minimum inhibitory concentration against Proteus vulgaris 1028 BC ( Class Ic beta-lactamase overproducer). It counts as functional. A digest of the protocol:
as §1

For `CO/N=C(/C(=O)N[C@@H]1C(=O)N2C(C(=O)O)=C(COC(=O)c3cn(CCF)c4c(F)c(N5CCN(C)CC5)c(F)cc4c3=O)CSC12)c1csc(N)n1` (stereo partly drawn), the MIC against Pseudomonas aeruginosa [1] is 4 µg/mL (≈ 5.23 µM); against Staphylococcus aureus [5], 2 µg/mL (≈ 2.62 µM); with Micrococcus luteus [7], 0.0746 µM (≈ 0.0571 µg/mL); in the data set with Proteus vulgaris [9], 0.25 µg/mL (≈ 0.327 µM); in the data set on Streptococcus pneumoniae [11], below 0.008 µg/mL; against Escherichia coli [13], 0.12 µg/mL (≈ 0.157 µM). The MIC in the data set with Escherichia coli [16] is 0.299 µM (≈ 0.229 µg/mL); against Streptococcus pyogenes [18], 0.031 µg/mL (≈ 0.0405 µM); with Streptococcus pneumoniae [20], 0.0187 µM (≈ 0.0143 µg/mL); against Pseudomonas aeruginosa [21], 8 µg/mL (≈ 10.5 µM). Moreover, the 50% effective dose (ED50) in the data set with Streptococcus pyogenes [2] amounted to 8.8 mg/kg; with Escherichia coli [4], 1.8 mg/kg. Moreover, the half-life in [3] was 3.4 h; in [6] it was 5.8 h; in data set [8] it was 3 h; in data set [10], 6.3 h; in data set [12], 5.7 h; in data set [14], 4.5 h. Besides, the half-life in [15] is 3.4 h; in data set [17] it was 3.9 h; in [19], 6.9 h.

`CN1CCN(c2c(F)cc3c(=O)c(C(=O)OCC4=C(C(=O)O)N5C(=O)[C@@H](NC(=O)/C(=N/OCC(=O)O)c6csc(N)n6)C5SC4)cn(CCF)c3c2F)CC1` (stereo partly drawn): the MIC in the data set with Pseudomonas aeruginosa [1] turned out to be 4 µg/mL (≈ 4.95 µM); against Staphylococcus aureus [22], 1 µg/mL (≈ 1.24 µM); in the data set with Proteus vulgaris [23], 0.25 µg/mL (≈ 0.309 µM); in the data set on Streptococcus pneumoniae [11] it was 0.5 µg/mL (≈ 0.618 µM); with Streptococcus pyogenes [18], 0.5 µg/mL (≈ 0.618 µM); in the data set on Pseudomonas aeruginosa [21], 32 µg/mL (≈ 39.6 µM).

With `CN1CCN(c2c(F)cc3c(=O)c(C(=O)O)cn(CCF)c3c2F)CC1` [FLEROXACIN], the results for the ED50 in the data set on Escherichia coli [24] and in the data set with Streptococcus pyogenes [32] were 0.4 mg/kg and 183 mg/kg, respectively. Also, the minimum inhibitory concentration (MIC) turned out to be 0.5 µg/mL (≈ 1.35 µM) against Staphylococcus aureus [25]; 9.53 µM (≈ 3.52 µg/mL) with Streptococcus pneumoniae [26]; 0.25 µg/mL (≈ 0.677 µM) against Serratia marcescens; 4 µg/mL (≈ 10.8 µM) in the data set with Pseudomonas aeruginosa [27]; 38.2 µM (≈ 14.1 µg/mL) in the data set with Micrococcus luteus [28]; 4 µg/mL (≈ 10.8 µM) with Enterococcus faecalis. In addition, the MIC in the data set on Streptococcus pyogenes [29] was determined as 1 µg/mL (≈ 2.71 µM); against Staphylococcus aureus [30], 0.5 µg/mL (≈ 1.35 µM); in the data set on Staphylococcus aureus [31], 0.5 µg/mL (≈ 1.35 µM); with Escherichia coli [33], 1.19 µM (≈ 0.44 µg/mL); in the data set with Enterobacter cloacae it was 0.125 µg/mL (≈ 0.338 µM); with Citrobacter freundii it was 1 µg/mL (≈ 2.71 µM). Further, the minimum inhibitory concentration (MIC) in the data set with Proteus vulgaris [34] turned out to be 0.25 µg/mL (≈ 0.677 µM); in the data set with Pseudomonas aeruginosa [35] it was 2 µg/mL (≈ 5.42 µM); in the data set on Streptococcus pneumoniae [36], 4 µg/mL (≈ 10.8 µM); in the data set with Escherichia coli [37] it was 0.125 µg/mL (≈ 0.338 µM); in the data set with Proteus mirabilis it was 0.5 µg/mL (≈ 1.35 µM).

On to `CCn1cc(C(=O)OCC2=C(C(=O)O)N3C(=O)[C@@H](NC(=O)/C(=N/OC)c4csc(N)n4)C3SC2)c(=O)c2cc(F)c(N3CCCC3)cc21` (stereo partly drawn), for which the minimum inhibitory concentration (MIC) in the data set on Pseudomonas aeruginosa [1] is 32 µg/mL (≈ 45.7 µM); in the data set on Staphylococcus aureus [5] it was 0.5 µg/mL (≈ 0.715 µM); against Proteus vulgaris [38], 4 µg/mL (≈ 5.72 µM); against Streptococcus pneumoniae [11] it was below 0.008 µg/mL; in the data set on Escherichia coli [13], 0.5 µg/mL (≈ 0.715 µM); against Streptococcus pyogenes [18] it was 1 µg/mL (≈ 1.43 µM). Also, the minimal inhibitory concentration (MIC) in the data set on Pseudomonas aeruginosa [21] is above 128 µg/mL.
